Bioassay records: PubChem, Sanford-Burnham Center for Chemical Genomics
DNMT1 inh – inhibitors of human DNMT1; 360,000 compounds, 0.83% hits; inhibition (reported as % activation of signal), % at 10 µM; DNMT1 molecular beacon, Hinp1I cleavage, fluorescence; P26358; in the data active = inhibition above about 50%
LMPTP block – blocks human LMPTP phosphatase; P24666; recombinant LMPTP-A, OMFP fluorogenic substrate, fluorescence intensity; inhibition, % at 20 µM; 360,000 compounds, 0.22% hits; AID 651560;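 active = compounds that cut the enzyme signal by at least half of the control window in the single-dose screen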;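 note: plate controls were DMSO wells with enzyme plus substrate for no effect and substrate without enzyme for full effect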
Target sequence (P24666 whole entry, looked up): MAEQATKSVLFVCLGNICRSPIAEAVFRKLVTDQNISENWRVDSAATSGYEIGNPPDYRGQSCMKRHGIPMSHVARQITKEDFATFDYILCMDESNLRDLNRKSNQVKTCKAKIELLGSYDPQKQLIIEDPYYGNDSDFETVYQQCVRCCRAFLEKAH
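Assay system: LMPTP-A, protein tyrosine phosphatase of low molecular weight / Medium: pH 6.0 Bis-Tris buffer with DTT and Triton X-100 / Schedule: 50 min enzyme reaction at room temperature, protected from light / Measured by: endpoint fluorescence intensity from OMFP dephosphorylation / Read-out basis: % inhibition relative to no-enzyme and uninhibited control wells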
HKDC1 inh – blocks human hexokinase HKDC1 activity. Q2TB90. recombinant HKDC1, G6PDH/diaphorase resazurin coupled fluorescence. inhibition, % at 20 µM. 340,000 compounds, 0.16% hits;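 active = inhibition above about 35% when tested at 20 µM, limit read from the data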;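 note: plate controls were DMSO wells with enzyme for no effect and DMSO wells lacking enzyme for full effect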
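Test system: recombinant HKDC1 (HK5) hexokinase enzyme, produced in-house / Doses: 20 µM test compound, 1% DMSO / Timing: 90 min, room temperature / Detection: G6PDH/diaphorase-coupled fluorescence, 1 mM NADP, 100 µM resazurin, 525/613 nm / Control set: DMSO wells with and without enzyme mix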
STEP block – inhibitors of human striatal-enriched phosphatase STEP | recombinant STEP, OMFP fluorogenic substrate, fluorescence | 360,000 compounds, 0.25% hits | P54829 | inhibition, % at 20 µM;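 active = inhibition at 20 µM, scaled per plate between control wells, above about 37%, limit read from the data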;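 note: 0% = DMSO with enzyme and substrate and 100% = substrate only without enzyme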
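Test system: STEP tyrosine phosphatase / Reagent: OMFP at 25 µM / Doses: 20 µM, 1% DMSO / Read-out: percent inhibition scaled to no-enzyme and uninhibited-enzyme controls, plate-pattern corrected / Detection: FITC-channel fluorescence of OMFP product / Medium: Bis-Tris buffer pH 6.0, 2.5 mM DTT, 0.005% Tween 20 / Schedule: 20 min at room temperature, dark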
Scp-1 inhibitor – blocks human Scp-1 phosphatase activity. Q9GZU7. Recombinant Scp1, phosphopeptide, malachite green phosphate absorbance. inhibition, % at 20 µM. 340,000 compounds, 0.88% hits;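 active = inhibition above about 50% at 20 µM, limit read from the data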;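 note: plate controls were DMSO wells with enzyme for no effect and wells lacking enzyme for full effect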
Target sequence (Q9GZU7 76-261 limits assumed): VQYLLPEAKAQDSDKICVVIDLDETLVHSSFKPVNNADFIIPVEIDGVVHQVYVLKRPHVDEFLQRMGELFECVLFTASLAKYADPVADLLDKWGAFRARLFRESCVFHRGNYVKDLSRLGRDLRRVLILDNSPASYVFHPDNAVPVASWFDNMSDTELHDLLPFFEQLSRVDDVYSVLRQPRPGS
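Test system: SCP-1 phosphatase catalytic domain, residues 76-261 | Compound dosing: One concentration, 20 µM, with 1.0% DMSO | Schedule: 45 min room-temperature reaction, 5 min colour, 30 min stabiliser | Detection: Absorbance at 630 nm | Read-out basis: % inhibition of SCP-1 phosphate liberation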
SUMO1 PPI mod – SUMO1-SIM interaction modulation; P63165; SUMO1 binding to a labelled peptide, TR-FRET, 1 h; inhibition, % at 20 µM; 360,000 compounds, 0.33% hits; AID 602429; in the data active = inhibition above about 37%
Target sequence (P63165 whole entry, looked up): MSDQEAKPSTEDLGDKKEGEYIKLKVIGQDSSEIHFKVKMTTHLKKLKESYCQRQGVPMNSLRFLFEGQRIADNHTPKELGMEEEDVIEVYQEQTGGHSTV
* = called active by the depositor; nt = no result shown. The list is not random: actives were taken first. Their share in the collection is about 1.8%.

SMILES | DNMT1 inh | LMPTP block | HKDC1 inh | STEP block | Scp-1 inhibitor | SUMO1 PPI mod
Cc1ccc(S(=O)(=O)N2CCOCC2)cc1C(=O)Nc1ccc(-c2cn3ccsc3n2)cc1 | -5 | 1 | -2 | -2 | -8 | 45*
CCOc1ccc(NC(=O)Cn2cncc2-c2ccc([N+](=O)[O-])cc2)cc1 | 35 | 17 | -5 | 4 | -6 | -11
O=C(CCCN1C(=O)/C(=C\c2cccs2)SC1=S)Nc1ccccc1O | 6 | 0 | nt | -1 | nt | -5
Cn1cc(CN2CCC(C(=O)Nc3ccc(Oc4ccccc4F)cc3)CC2)cn1 | 0 | 0 | 0 | -1 | 6 | -2
CN(C)c1ccc(/C=N/NC(=O)c2nnn(-c3nonc3N)c2COc2ccc(F)cc2)cc1 | 32 | 51* | 1 | 6 | 7 | 7
CCOc1ccc(CCN2C(=S)N([C@@H](CC(C)C)CN3CCC[C@@H]3CN3C(=S)NC[C@@H]3Cc3ccccc3)C[C@@H]2Cc2ccc(O)cc2)cc1 | -28 | 5 | nt | 1 | nt | 0
Cc1ccc(NC(=O)CSc2nnnn2C2CCCC2)cc1S(=O)(=O)N1CCOCC1 | 2 | 0 | -5 | -2 | -7 | 0
CCOC(=O)c1c2c(n(-c3ccc(OC)cc3)c1C)C(=O)C(=O)c1ccccc1-2 | 86* | 21 | 28 | 8 | -13 | 13
CCCCCCC(=O)Nc1nc(C)c(-c2csc(Nc3cc(Cl)ccc3C)n2)s1 | -28 | 0 | -2 | 2 | 12 | 87*
Nc1cccc2nc3ccccc3cc12 | 69* | 13 | -4 | -1 | -6 | -24
CN(C)S(=O)(=O)c1cccc(NC(=O)C2CCCN(C(=O)c3ccc(Cl)cc3)C2)c1 (centres undefined) | -1 | 0 | nt | -1 | nt | -1
CC(NCC(O)COCc1ccc(Cl)cc1)c1ccccc1 (centres undefined) | 3 | -2 | -5 | -3 | -13 | 65*
Cc1ccc(-c2c3c(nc4sc(C(N)=O)c(N)c24)CCCC3)o1 | -3 | 0 | 3 | -2 | -2 | -4
Cc1[nH]c2ccccc2c1C(C#N)(C#N)C1C(=O)c2ccccc2C1=O | -17 | 6 | 57* | 1 | -17 | -10
O=C(c1ccc(Br)o1)N1CCN(c2ccc3nnc(-c4ccc(F)cc4)n3n2)CC1 | -7 | 0 | 6 | 2 | 6 | 49*
Nc1cc2nsnc2cc1Br | 111* | 22 | -4 | 35 | 6 | 80*
Clc1cccc(Nc2nc(-c3ccncc3)nc3ccccc23)c1 | -5 | 7 | -2 | 4 | -14 | 61*
COc1ccc2nc(C)cc(N/N=C/c3ccc(F)cc3)c2c1 | 55* | 7 | 4 | 3 | -3 | -4
O=C(Nc1ccc(C2=NCCN2)cc1)c1ccc(C(=O)Nc2ccc(C3=NCCN3)cc2)c(Cl)c1 | -29 | 59* | -2 | 3 | -17 | 87*
C=CCN1C(=O)/C(=C2/Sc3ccc(OC)cc3N2C)SC1=NCc1ccccc1 | 4 | 0 | -5 | 1 | -3 | -13
O=C(Nc1ccccc1)NN(C(=O)CCl)c1ccccc1 | 8 | -2 | 19 | -2 | -1 | 70*
CN(Cc1ccc(Br)s1)C(=O)CNC(=O)c1ccc2c(c1)OCO2 | 0 | -1 | 4 | 3 | -6 | 4
CC1(C(=O)NS(=O)(=O)c2cccc(OC(F)F)c2)CCN1C(=O)C/C=C/c1ccccc1 (centres undefined) | -1 | 0 | nt | 0 | nt | 8
O=S1(=O)N(Cc2ccccc2F)CCCN1Cc1c(F)cccc1Cl | 1 | 3 | 1 | 0 | -22 | 1
Cc1[nH]c(=O)c(C#N)cc1-c1csc(-c2ccccc2)n1 | 15 | 60* | -2 | -2 | 9 | 6
SMILES | DNMT1 inh | LMPTP block | HKDC1 inh | STEP block | Scp-1 inhibitor | SUMO1 PPI mod
NC(=S)Cc1nc(-c2ccccc2)cs1 | 50* | 0 | 6 | 4 | 4 | -2
NC(=O)c1ccsc1NC(=O)c1cc(=O)c2ccccc2o1 | -2 | 9 | 3 | 4 | 10 | 63*
COc1ccc(-c2noc(CCCCC(=O)N3CCN(c4cc(C)ccc4C)CC3)n2)cc1 | -7 | 8 | 11 | 1 | 9 | 3
O=C(NCCCCO)c1c(-c2ccccc2)oc2c1C(OCCCCCO)CCC2 (centres undefined) | nt | -1 | nt | nt | nt | 2
Cc1ccc(N=Nc2c(N)[nH]n3c(=O)cc(-c4ccccc4)nc23)cc1 | -25 | 70* | -25 | 21 | 36 | -9
Cc1c(Cl)cccc1-c1ccc(/C=N/n2cnnc2)o1 | 4 | 1 | -6 | 1 | -1 | -17
CN(C(=O)CSc1nnc(C2CC2)n1-c1ccccc1)C1CCS(=O)(=O)C1 (centres undefined) | 5 | 0 | -6 | 1 | -7 | 3
CC(OC(=O)c1ccc(NC(=O)CC#N)cc1)C(=O)Nc1ccc(Oc2ccccc2)cc1 (centres undefined) | -11 | 0 | nt | 5 | nt | 54*
CC1CCN(C(=S)NC(=O)c2ccc(C(C)(C)C)cc2)CC1 | 0 | 1 | -3 | 5 | -5 | 45*
Cc1ccc(-c2nn3c(C)nnc3s2)cc1NC(=O)c1ccc(-c2cccc(Cl)c2)o1 | 17 | 7 | -1 | 7 | 11 | 3
Cc1ccc2nc(Cl)c(/C=N/NC(=O)[C@H]3C[C@@H]3c3ccccc3)cc2c1 | 36 | 4 | -2 | 3 | -1 | 40*
CC(C)=CC(=O)N1CCC(N2CCC(C(=O)NCC3CCCO3)CC2)CC1 (centres undefined) | 0 | -1 | -1 | 2 | -4 | 0
Cc1cc(NCCCCCCCNc2cc(C)nc3cc([N+](=O)[O-])ccc23)c2ccc([N+](=O)[O-])cc2n1 | 40 | 91* | 7 | 18 | 32 | 129*
C=CCn1c(C(C)n2c(-c3cnccn3)nc3ccccc32)nc2ccccc21 (centres undefined) | nt | -1 | nt | nt | nt | -3
O=S(=O)(c1ccccc1)c1nnn2c1nc(NC1CCN(Cc3ccccc3)CC1)c1ccccc12 | -1 | 66* | -10 | 7 | 0 | -66
CCOc1ccc(-c2nnc(-c3snc(-c4ccc(F)cc4)c3N=CN(C)C)o2)cc1 | 1 | -1 | -4 | -1 | 5 | 47*
COc1cccc2c1C(=O)c1c(O)c3c(c(O)c1C2=O)C[C@@](O)(C(=O)CO)C[C@@H]3OC1CC(N)C(O)C(C)O1 (some centres undefined) | -202 | 9 | 25 | -21 | -5 | 92*
CCOC(=O)C1=C(C)N=C2c3ccccc3C(=O)C2C1c1ccc(Cl)cc1 (centres undefined) | -9 | 3 | 13 | -1 | 0 | -26
